Test results: ChEMBL document CHEMBL5352425, “Discovery of the 4-aminopiperidine-based compound EM127 for the site-specific covalent inhibition of SMYD3” (Eur J Med Chem, 2022)
Activity calls are given as the source filed them. The calls are words filed in the database; no cut-off is given here.

Experiments:
[1] = target: T1, Histone-lysine N-methyltransferase SMYD3 (Homo sapiens) (UniProt Q9H7B4); experiment: Binding affinity to full length recombinant SMYD3 (unknown origin) overexpressed in Escherichia coli Rosetta cells assessed as inactivation constant measured after 1 hr by LC-MS analysis
T1 sequence (whole entry): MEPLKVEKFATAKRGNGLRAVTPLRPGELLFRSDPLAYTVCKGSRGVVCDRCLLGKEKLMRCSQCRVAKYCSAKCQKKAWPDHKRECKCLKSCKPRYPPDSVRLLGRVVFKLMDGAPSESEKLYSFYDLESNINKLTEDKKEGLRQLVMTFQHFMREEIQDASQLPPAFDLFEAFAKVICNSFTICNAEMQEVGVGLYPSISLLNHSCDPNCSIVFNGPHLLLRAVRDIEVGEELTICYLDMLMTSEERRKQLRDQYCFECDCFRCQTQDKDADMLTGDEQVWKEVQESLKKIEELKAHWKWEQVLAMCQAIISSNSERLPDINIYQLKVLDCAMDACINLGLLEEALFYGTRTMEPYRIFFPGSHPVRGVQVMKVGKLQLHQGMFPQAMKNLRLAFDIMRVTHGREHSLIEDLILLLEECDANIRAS

MDA-MB-231 [2] = experiment: Effect on FN1 mRNA expression in SMYD3 knockout human MDA-MB-231 cells at 0.5 to 5 uM measured for 48 to 72 hrs by RT-qPCR analysis; assay type: functional, cell-based; details: dose 0.5-5 µM, time 48-72 hrs
Summary of the method: (§1)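 MDA-MB-231 or SMYD3-knockout (CRISPR/Cas9) MDA-MB-231 cells in DMEM/10% FBS treated 48 h with 0.5–50 μM compound, or 72 h with reference inhibitor at 10–50 μM; DMSO control. Total RNA extracted with TRI reagent, CDK2, c-MET, FN1 and N-CAD transcripts measured by RT-qPCR and quantified by the ddCT method.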

[3] = target: T1, Histone-lysine N-methyltransferase SMYD3 (Homo sapiens); experiment: Binding affinity to full length recombinant SMYD3 (unknown origin) overexpressed in Escherichia coli Rosetta cells assessed as Kinact/Ki ratio measured after 1 hr by LC-MS analysis
[4] = target: T1, Histone-lysine N-methyltransferase SMYD3 (Homo sapiens); experiment: Binding affinity to full length recombinant SMYD3 (unknown origin) overexpressed in Escherichia coli Rosetta cells assessed as covalent adduct formation by SPR analysis
Summary of the method: (§2)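 SPR on Biacore X100 at 15 °C: SMYD3 amine-coupled on CM5 chips at 6500–10000 RU, immobilised in HBS-T pH 7.4. Analysis buffer Tris-HCl 50 mM, NaCl 150 mM, 2 mM DTT, 0.05% Tween-20, 2% DMSO, pH 8.0, with or without SAM at saturating concentration. Equilibrium responses solvent-corrected.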

[5] = target: T1, Histone-lysine N-methyltransferase SMYD3 (Homo sapiens); experiment: Inhibition of full length recombinant SMYD3 (unknown origin) at 5 uM measured at 24 hrs by LC-ESI-MS analysis relative to control
MDA-MB-231 [6] = experiment: Downregulation of CDK2 mRNA expression in human MDA-MB-231 cells at 0.5 uM by RT-qPCR analysis; assay type: functional, cell-based; summary of the method: as §1
[7] = target: T1, Histone-lysine N-methyltransferase SMYD3 (Homo sapiens); experiment: Inhibition of SMYD3 in human HCT-116 cells assessed as decrease in ERK1/2 phosphorylation measured for 48 to 72 hrs by immunoblotting analysis; assay type: cell-based; details: dose <= 5.0 µM, time 48-72 hrs
Summary of the method: (§3)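 HCT116 or MDA-MB-231 cells treated with compound, DMSO as control. Whole-cell lysates in Tris/EDTA/NaCl/1% Triton X-100 with protease and phosphatase inhibitors. 20 μg protein run on 7.5% SDS-PAGE and blotted to nitrocellulose, probed for phospho-ERK1/2 (Thr202/Tyr204), total ERK1/2 and cleaved PARP, with actin as loading control.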

MDA-MB-231 [8] = experiment: Effect on CDK2 mRNA expression in SMYD3 knockout human MDA-MB-231 cells at 0.5 to 5 uM measured for 48 to 72 hrs by RT-qPCR analysis; assay type: functional, cell-based; details: dose 0.5-5 µM, time 48-72 hrs; summary of the method: as §1
[9] = target: T1, Histone-lysine N-methyltransferase SMYD3 (Homo sapiens); experiment: Inhibition of SMYD3 in human HCT-116 cells assessed as decrease in ERK1/2 phosphorylation upto 5 uM by immunoblotting analysis; assay type: cell-based; details: time 48-72 hrs, TDE = time-dependent effect; summary of the method: as §3
[10] = target: T2, Histone-lysine N-methyltransferase SMYD3 (Homo sapiens, UniProt Q9H7B4); experiment: Binding affinity to full length recombinant SMYD3 (unknown origin) overexpressed in Escherichia coli Rosetta cells assessed as dissociation constant by SPR analysis; summary of the method: as §2
T2 sequence (Q9H7B4 whole entry): T1 sequence (whole entry)

[11] = target: T1, Histone-lysine N-methyltransferase SMYD3 (Homo sapiens); experiment: Inhibition of SMYD3 in human HCT-116 cells assessed as increase in cleaved PARP level at 5 uM measured for 48 to 72 hrs by immunoblotting analysis; details: time 48-72 hrs
[12] = target: T1, Histone-lysine N-methyltransferase SMYD3 (Homo sapiens); experiment: Binding affinity to full length recombinant SMYD3 (unknown origin) at Cys186 residue overexpressed in Escherichia coli Rosetta cells assessed as covalent adduct formation at 1 to 100 uM measured for 24 hrs by LC-MS analysis relative to control; details: dose 1-100 µM
Summary of the method: (§4)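 Recombinant SMYD3 expressed in E. coli Rosetta 2, final 10 μM, incubated at 23 °C in Tris 50 mM pH 8.0, 75 mM NaCl with compound at final 1, 10 or 100 μM, or equimolar 10 μM with sampling at 0–24 h. Samples DTT-denatured at 56 °C, iodoacetamide-alkylated, digested overnight with trypsin plus chymotrypsin at 30 °C, then analysed by LC-MS/MS on Q-ToF for adducted peptides. Triplicate.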

[13] = target: T1, Histone-lysine N-methyltransferase SMYD3 (Homo sapiens); experiment: Inhibition of full length recombinant SMYD3 (unknown origin) at 50 uM measured for 1 hr by LC-ESI-MS analysis relative to control
Summary of the method: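 SMYD3 preincubated 1 h at 23 °C with compound (SMYD3 5 μM, compound 50 μM, 2% DMSO), or at 5 μM compound for 1 or 24 h. Stopped with H2O/AcCN/FA, peptide methylation quantified by LC-ESI-MS. Duplicate.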

[14] = target: T1, Histone-lysine N-methyltransferase SMYD3 (Homo sapiens); experiment: Binding affinity to full length recombinant SMYD3 (unknown origin) at Cys186 residue overexpressed in Escherichia coli Rosetta cells assessed as covalent adduct formation at 1 to 100 uM measured after 1 hr by LC-MS analysis relative to control; details: dose 1-100 µM; summary of the method: as §4
[15] = Stability in human plasma measured at 6 hrs by LC-MS analysis; assay type: ADME, cell-free
Summary of the method: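 Compound spiked to final 10 μM into healthy-volunteer human plasma and held at 37 °C with gentle agitation. At 0–360 min, proteins precipitated with ice-cold acetonitrile containing propranolol internal standard. Supernatant dried, reconstituted, analysed by LC-MS with SIM (m/z 312; IS 260). Analyte/IS peak-area ratio followed over time, relative to time 0.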

[16] = target: T2, Histone-lysine N-methyltransferase SMYD3; experiment: Inhibition of full length recombinant SMYD3 (unknown origin) measured at 24 hrs
MDA-MB-231 [17] = experiment: Effect on N-cadherin mRNA expression in SMYD3 knockout human MDA-MB-231 cells at 0.5 to 5 uM measured for 48 to 72 hrs by RT-qPCR analysis; assay type: functional, cell-based; details: dose 0.5-5 µM, time 48-72 hrs; summary of the method: as §1
[18] = target: T1, Histone-lysine N-methyltransferase SMYD3 (Homo sapiens); experiment: Binding affinity to full length recombinant SMYD3 (unknown origin) at Cys186 residue overexpressed in Escherichia coli Rosetta cells assessed as covalent adduct formation at 1 to 100 uM by LC-MS analysis; details: dose 1-100 µM, time <= 24.0 hrs, TDE = time-dependent effect; summary of the method: as §4
[19] = target: T1, Histone-lysine N-methyltransferase SMYD3 (Homo sapiens); experiment: Inhibition of SMYD3 in human MDA-MB-231 cells assessed as decrease in ERK1/2 phosphorylation measured for 48 to 72 hrs by immunoblotting analysis; assay type: cell-based; details: dose <= 5.0 µM, time 48-72 hrs; summary of the method: as §3
[20] = target: T2, Histone-lysine N-methyltransferase SMYD3; experiment: Binding affinity to full length recombinant SMYD3 (unknown origin) overexpressed in Escherichia coli Rosetta cells assessed as inhibition constant measured after 1 hr by LC-MS analysis
[21] = target: T1, Histone-lysine N-methyltransferase SMYD3 (Homo sapiens); experiment: Binding affinity to full length recombinant SMYD3 (unknown origin) at Cys186 residue overexpressed in Escherichia coli Rosetta cells assessed as covalent adduct formation measured for 24 hrs by LC-MS analysis; details: dose 1-100 µM; summary of the method: as §4
[22] = target: T1, Histone-lysine N-methyltransferase SMYD3 (Homo sapiens); experiment: Inhibition of SMYD3 in human MDA-MB-231 cells assessed as decrease in cleaved PARP level at 5 uM measured for 48 to 72 hrs by immunoblotting analysis; assay type: cell-based; details: time 48-72 hrs; summary of the method: as §3
MDA-MB-231 [23] = experiment: Effect on c-MET mRNA expression in SMYD3 knockout human MDA-MB-231 cells at 0.5 to 5 uM measured for 48 to 72 hrs by RT-qPCR analysis; assay type: functional, cell-based; details: dose 0.5-5 µM, time 48-72 hrs; summary of the method: as §1
MDA-MB-231 [24] = experiment: Downregulation of C-MET mRNA expression in human MDA-MB-231 cells at 0.5 uM by RT-qPCR analysis; assay type: functional, cell-based; summary of the method: as §1
[25] = target: T1, Histone-lysine N-methyltransferase SMYD3 (Homo sapiens); experiment: Inhibition of SMYD3 in human MDA-MB-231 cells assessed as decrease in ERK1/2 phosphorylation upto 5 uM by immunoblotting analysis; assay type: cell-based; details: time 48-72 hrs, TDE = time-dependent effect; summary of the method: as §3
MDA-MB-231 [26] = experiment: Downregulation of CDK2 mRNA expression in human MDA-MB-231 cells at 50 uM measured for 48 to 72 hrs by RT-qPCR analysis; assay type: functional, cell-based; details: time 48-72 hrs; summary of the method: as §1
MDA-MB-231 [27] = experiment: Downregulation of c-MET mRNA expression in human MDA-MB-231 cells at 50 uM measured for 48 to 72 hrs by RT-qPCR analysis; assay type: functional, cell-based; details: time 48-72 hrs; summary of the method: as §1
MDA-MB-231 [28] = experiment: Downregulation of N-cadherin mRNA expression in human MDA-MB-231 cells at 50 uM measured for 48 to 72 hrs by RT-qPCR analysis; assay type: functional, cell-based; details: time 48-72 hrs; summary of the method: as §1
MDA-MB-231 [29] = experiment: Downregulation of FN1 mRNA expression in human MDA-MB-231 cells at 50 uM measured for 48 to 72 hrs by RT-qPCR analysis; assay type: functional, cell-based; details: time 48-72 hrs; summary of the method: as §1
[30] = target: T1, Histone-lysine N-methyltransferase SMYD3 (Homo sapiens); experiment: Inhibition of SMYD3 in human HCT-116 cells assessed as decrease in cleaved PARP level at 5 uM measured for 48 to 72 hrs by immunoblotting analysis; assay type: cell-based; details: time 48-72 hrs; summary of the method: as §3
MDA-MB-231 [31] = experiment: Antiproliferative activity against in human MDA-MB-231 cells assessed as reduction in cell viability measured after 48 hrs by trypan blue staining based phase contrast microscopic analysis; assay type: functional
Summary of the method: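 MDA-MB-231 cells in DMEM with 10% FBS and penicillin/streptomycin at 37 °C, 5% CO2, treated 48 h at 5 μM (vehicle 0.5% DMSO, DMSO control). Floating plus trypsinized adherent cells pooled, mixed with 0.01% trypan blue, unstained and stained cells counted by phase-contrast microscopy, % viable cells calculated. Mean ± SD, n=3.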

SMILES	Activity [4]	inhibition [5]	inhibition [7]	inhibition [9]	Kd [10]	inhibition [13]	IC50 [16]	inhibition [19]	Activity [21]	inhibition [22]	inhibition [25]	also measured
O=C(NC1CCN(C(=O)CCl)CC1)c1cc(C2CC2)on1	Active	85.6%	Dose-Dependent Effect	Tde	13 µM	92.1%	0.37 µM	Dose-Dependent Effect	Dose-Dependent Effect	Active	Tde	Kinact [1]: 4.49 10^-4/s; Activity (MDA-MB-231 [2]): inactive; Ratio [3]: 73.5 M⁻¹ s⁻¹; Activity (MDA-MB-231 [6]): Active; Activity (MDA-MB-231 [8]): inactive; inhibition [11]: Active; Activity [12]: 100%; Activity [14]: 50%; remaining at 6 h [15]: 76%; Activity (MDA-MB-231 [17]): inactive; Activity [18]: Tde; Ki [20]: 6.11 µM; Activity (MDA-MB-231 [23]): inactive; Activity (MDA-MB-231 [24]): Active
NC1CCN(C(=O)c2cc(C3CC3)on2)CC1						5%						
O=C1Cc2cc(C(=O)N[C@H]3C[C@H]4CC[C@@H](C3)C4S(=O)(=O)CC3CCN(CCCC(F)(F)F)CC3)c(Cl)cc2N1 (some centres not stated)		50.2%				100%	0.689 µM					Activity (MDA-MB-231 [26]): Active; Activity (MDA-MB-231 [27]): Active; Activity (MDA-MB-231 [28]): Active; Activity (MDA-MB-231 [29]): Active
O=C(NC1CCNCC1)c1cc(C2CC2)on1			Dose-Dependent Effect	Tde	32 µM	29.1%		Dose-Dependent Effect		inactive	Tde	inhibition [30]: inactive; Activity (MDA-MB-231 [31]): inactive
Cc1cc(C(=O)N2CCC(NC(=O)CCl)CC2)no1	inactive					< 5%						
O=C(CCl)NC1CCN(C(=O)c2cc(C3CC3)on2)CC1	Active					14%			Dose-Dependent Effect			
